Consider one compound from ChEMBL document CHEMBL4622996, “Discovery of Vixotrigine: A Novel Use-Dependent Sodium Channel Blocker for the Treatment of Trigeminal Neuralgia” (ACS Med Chem Lett, 2020).

By bioavailability is commonly meant dose-corrected exposure relative to a reference, in per cent. What is called clearance is the rate of elimination divided by the concentration. The Cmax is the maximum level reached in the sampled fluid or tissue. For orientation: half-life means the time in which the quantity being followed falls by half. Broadly, the Papp is the rate of passage across a membrane or cell layer, normalised by area and donor concentration. Usually IC50 stands for the concentration that inhibits the measured activity by half.

Structures are written as SMILES.

Data set [1] is described as follows: Oral bioavailability in monkey at 3 mg/kg. The class given is ADME, organism-based, Macaca mulatta. The settings on record: rhesus monkey, in vivo.
Data set [2] can be described thus: Free plasma concentration in complete Freund's adjuvant-induced rat model at 1 mg/kg, po measured after 1 hr. The settings on record: in vivo. Type of data set: ADME, organism-based.
Data set [3] is described as follows: Ratio of drug level in brain to blood in rat. Type of data set: ADME, tissue-based. Particulars: read-out: Kbb; call rule not given here.
Data set [4] is described as follows: Total blood clearance in dog blood at 0.5 mg/kg, iv. The class given is ADME, organism-based, Canis lupus familiaris.
Data set [5] is described as follows: Cmax in rat at 3 mg/kg, po. The class given is ADME, organism-based. More on the design: dose 3 mg/kg, route oral. Particulars: in vivo.
A short description of data set [6]: Toxicity in rat assessed as sedation by measuring spontaneous locomotor activity at 100 to 300 mg/kg, po. The class given is organism-based. Particulars: in vivo. The essentials: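 Male rats, spontaneous locomotor activity test; oral doses 60, 100 or 300 mg/kg given 30 min before the session; plasma sampled 60 min postdose at 60 mg/kg.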
The nature of data set [7]: Half life in dog at 0.5 mg/kg, iv. Type of data set: ADME, organism-based, Canis lupus familiaris. Particulars: in vivo.
The target of data set [8] is T1, Solute carrier family 22 member 6 (Homo sapiens, UniProt Q4U2R8).
T1 sequence (Q4U2R8 whole entry): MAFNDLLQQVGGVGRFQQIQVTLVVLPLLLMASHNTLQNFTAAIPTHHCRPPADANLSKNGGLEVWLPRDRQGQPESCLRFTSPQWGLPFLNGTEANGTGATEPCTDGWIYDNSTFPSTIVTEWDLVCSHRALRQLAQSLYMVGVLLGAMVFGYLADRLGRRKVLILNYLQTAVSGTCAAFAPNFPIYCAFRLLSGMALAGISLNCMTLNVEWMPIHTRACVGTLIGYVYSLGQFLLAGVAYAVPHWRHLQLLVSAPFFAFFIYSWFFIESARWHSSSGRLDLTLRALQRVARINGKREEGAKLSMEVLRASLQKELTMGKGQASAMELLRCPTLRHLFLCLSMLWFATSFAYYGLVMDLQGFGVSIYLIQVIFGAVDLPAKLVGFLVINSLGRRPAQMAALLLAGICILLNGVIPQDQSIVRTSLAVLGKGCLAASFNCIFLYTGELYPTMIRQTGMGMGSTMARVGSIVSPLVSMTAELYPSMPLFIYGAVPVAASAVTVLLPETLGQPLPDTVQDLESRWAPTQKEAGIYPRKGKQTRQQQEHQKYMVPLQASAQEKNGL
The data set is described as follows: Inhibition of OAT1 (unknown origin).

The nature of data set [9]: Apparent permeability in dog MDCK cells at pH 7.4. The class given is ADME, cell-based, Canis lupus familiaris. The essentials: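 MDCK cell monolayer permeability measured at pH 7.4, reported as apparent permeability in nm/s.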
The target in data set [10] is Cytochrome P450 2C9 (Homo sapiens, UniProt P11712). The data set is described as follows: Inhibition of CYP2C9 (unknown origin). Type of data set: ADME.
Sequence of Cytochrome P450 2C9 (P11712 whole entry): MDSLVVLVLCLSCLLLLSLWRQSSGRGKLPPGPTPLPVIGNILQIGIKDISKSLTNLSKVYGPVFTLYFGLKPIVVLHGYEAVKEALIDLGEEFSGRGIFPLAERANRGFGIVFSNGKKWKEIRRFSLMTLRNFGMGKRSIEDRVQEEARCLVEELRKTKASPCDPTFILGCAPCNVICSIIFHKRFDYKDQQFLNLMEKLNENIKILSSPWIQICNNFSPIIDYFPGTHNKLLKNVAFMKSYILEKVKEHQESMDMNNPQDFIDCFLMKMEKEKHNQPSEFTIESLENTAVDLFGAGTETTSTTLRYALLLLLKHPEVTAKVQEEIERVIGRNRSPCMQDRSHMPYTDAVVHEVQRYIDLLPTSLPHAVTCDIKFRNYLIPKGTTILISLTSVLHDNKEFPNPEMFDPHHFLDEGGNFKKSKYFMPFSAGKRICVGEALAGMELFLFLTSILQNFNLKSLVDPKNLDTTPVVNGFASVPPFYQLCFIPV
Data set [11] has as its target T2, Solute carrier organic anion transporter family member 1B1 (Homo sapiens, UniProt Q9Y6L6).
T2 sequence (Q9Y6L6 whole entry): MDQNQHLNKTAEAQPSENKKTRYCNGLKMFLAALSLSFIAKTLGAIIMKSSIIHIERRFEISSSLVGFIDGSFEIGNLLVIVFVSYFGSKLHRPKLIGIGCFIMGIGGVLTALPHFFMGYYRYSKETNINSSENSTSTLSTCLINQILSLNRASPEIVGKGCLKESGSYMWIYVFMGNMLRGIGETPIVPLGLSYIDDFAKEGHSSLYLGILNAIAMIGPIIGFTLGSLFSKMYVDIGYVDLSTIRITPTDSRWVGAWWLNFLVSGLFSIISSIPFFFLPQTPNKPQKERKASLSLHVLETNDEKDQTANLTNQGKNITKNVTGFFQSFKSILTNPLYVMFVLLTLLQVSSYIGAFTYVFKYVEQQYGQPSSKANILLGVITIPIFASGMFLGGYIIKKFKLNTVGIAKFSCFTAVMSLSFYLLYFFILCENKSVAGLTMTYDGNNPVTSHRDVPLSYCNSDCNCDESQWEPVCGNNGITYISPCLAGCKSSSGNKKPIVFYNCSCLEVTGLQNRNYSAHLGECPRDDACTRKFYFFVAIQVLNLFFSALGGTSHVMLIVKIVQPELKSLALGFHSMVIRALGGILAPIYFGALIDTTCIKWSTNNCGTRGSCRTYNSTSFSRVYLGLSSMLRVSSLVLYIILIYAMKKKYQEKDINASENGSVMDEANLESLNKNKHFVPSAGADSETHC
The data set is described as follows: Inhibition of OATP1B1 (unknown origin) upto 100 uM.

The target in data set [12] is T3, Broad substrate specificity ATP-binding cassette transporter ABCG2 (Homo sapiens, UniProt Q9UNQ0).
T3 sequence (Q9UNQ0 whole entry): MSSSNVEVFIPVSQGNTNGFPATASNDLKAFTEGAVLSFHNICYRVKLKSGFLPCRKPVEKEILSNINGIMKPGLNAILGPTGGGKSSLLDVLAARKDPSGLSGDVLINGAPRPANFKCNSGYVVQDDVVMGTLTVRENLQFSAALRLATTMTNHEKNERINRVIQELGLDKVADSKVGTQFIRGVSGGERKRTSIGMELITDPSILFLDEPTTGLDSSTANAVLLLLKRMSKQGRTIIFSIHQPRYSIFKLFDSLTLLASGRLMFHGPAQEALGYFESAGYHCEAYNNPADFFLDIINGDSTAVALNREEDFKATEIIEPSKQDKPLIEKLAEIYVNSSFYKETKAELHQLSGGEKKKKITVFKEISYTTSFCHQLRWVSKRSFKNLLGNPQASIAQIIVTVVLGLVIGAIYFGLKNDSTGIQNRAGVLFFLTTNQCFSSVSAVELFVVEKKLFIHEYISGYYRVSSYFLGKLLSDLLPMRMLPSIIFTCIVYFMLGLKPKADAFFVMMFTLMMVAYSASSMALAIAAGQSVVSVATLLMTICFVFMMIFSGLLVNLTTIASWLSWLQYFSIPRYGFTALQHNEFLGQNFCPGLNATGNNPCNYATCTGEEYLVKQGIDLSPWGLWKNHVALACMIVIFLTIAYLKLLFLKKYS
The data set is described as follows: Inhibition of BCRP (unknown origin).

The target in data set [13] is T4, Solute carrier family 22 member 2 (Homo sapiens, UniProt O15244).
T4 sequence (O15244 whole entry): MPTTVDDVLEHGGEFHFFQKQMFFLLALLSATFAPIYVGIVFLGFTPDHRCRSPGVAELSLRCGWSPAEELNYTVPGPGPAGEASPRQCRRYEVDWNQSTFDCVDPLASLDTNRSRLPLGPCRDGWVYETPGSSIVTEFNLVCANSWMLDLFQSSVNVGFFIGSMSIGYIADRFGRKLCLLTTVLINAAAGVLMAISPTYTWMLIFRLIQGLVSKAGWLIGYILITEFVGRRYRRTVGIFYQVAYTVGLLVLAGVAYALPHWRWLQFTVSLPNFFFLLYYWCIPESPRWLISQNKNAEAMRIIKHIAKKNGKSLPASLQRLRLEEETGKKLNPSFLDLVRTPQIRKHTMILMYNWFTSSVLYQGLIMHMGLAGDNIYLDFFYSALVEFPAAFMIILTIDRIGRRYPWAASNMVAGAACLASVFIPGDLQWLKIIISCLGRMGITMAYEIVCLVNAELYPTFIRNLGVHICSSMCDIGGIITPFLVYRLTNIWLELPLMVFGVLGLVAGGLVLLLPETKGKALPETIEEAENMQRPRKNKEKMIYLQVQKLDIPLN
The data set is described as follows: Inhibition of OCT2 (unknown origin).

Compound `Cl.NC(=O)[C@@H]1CC[C@H](c2ccc(OCc3ccccc3F)cc2)N1` [RAXATRIGINE HYDROCHLORIDE] registered a bioavailability in data set [1] of 42%. Moreover, the “Cp(f)” value in data set [2] was 7.8 ng/mL. Besides, the Kp in data set [3] came out at 6.8. The compound also had a clearance in data set [4] of 12 mL/min/kg. The compound further displayed a maximum concentration (Cmax) in [5] of 226 ng/mL. The Activity entry in data set [6] is on record as “Toxic”. Moreover, the half-life in [7] is 2.2 h. For the same compound, the “inhibition (INH)” value in [8], in data set [11], in data set [12] and in [13] was “Not Active” in each case. For the same compound, in data set [9], the Papp came out at 38.6 ×10⁻⁶ cm/s. This compound returned an IC50 in data set [10] of more than 100 µM.
